# Reference: ChEMBL document CHEMBL1149182, “Cyclodextrin-derived diorganyl tellurides as glutathione peroxidase mimics and inhibitors of thioredoxin reductase and cancer cell growth” (J Med Chem, 2004)
# Legend:
# [1] = tested on: MCF7; test: Inhibition of growth of MCF-7 breast cancer cells in culture; assay type: functional, cell-based; conditions: Homo sapiens
# Outline: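 Human MCF-7 cells seeded at 3000/well in DMEM + 10% FBS, 16 h at 37 °C, 5.5% CO2, then compound 0.1–20 μM for 72 h. MTT added for 3 h, formazan dissolved in DMSO, dual OD read at 595/655 nm. Viability given as % of untreated control. IC50 is concentration halving growth versus control. Triplicate determinations.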
# [2] = target: T1, Thioredoxin reductase (Homo sapiens, UniProt Q16881+Q9NNW7+Q86VQ6); test: Inhibition of thioredoxin reductase in the presence of thioredoxinand insulin; assay type: protein assay
# Outline: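 Insulin reduction coupled to Trx/TrxR, final concentrations: 100 mM HEPES pH 7.2, 5 mM EDTA, 1 mM NADPH, 1.0 μM TrxR, 0.8 μM Trx, 2.5 mg/mL bovine insulin plus inhibitor. 30 min at 37 °C, stopped with 6 M guanidine HCl/50 mM Tris pH 8.0/10 mM DTNB, absorbance at 412 nm. IC50 for 50% inhibition of thionitrobenzoate formation.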
# [3] = target: T1, Thioredoxin reductase; test: Inhibition of thioredoxin reductase; assay type: protein assay
# Outline: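 TrxR-only activity in HE buffer (100 mM HEPES pH 7.2, 5 mM EDTA) with 1.0 μM TrxR, 10 mM DTNB, 1 mM NADPH and inhibitor (final). Compound and enzyme added first, reaction started with NADPH/DTNB at 37 °C. OD 412 nm read every 10 s for initial linear rates. IC50 is 50% inhibition of thionitrobenzoate formation.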
SMILES,IC50 [1] [µM],IC50 [2] [µM],IC50 [3] [µM]
CN(C)c1ccc([Te]CC2O[C@@H]3O[C@@H]4C(CO)O[C@H](O[C@@H]5C(CO)O[C@H](O[C@@H]6C(CO)O[C@@H](O[C@@H]7C(CO)O[C@H](O[C@@H]8C(CO)O[C@H](O[C@@H]9C(CO)O[C@H](O[C@H]2C(O)C3O)C(O)C9O)C(O)C8O)C(O)C7O)C(O)C6O)C(O)C5O)C(O)C4O)cc1 (stereo partly specified),10.4,3.4,0.26
COc1ccc([Te]CC2O[C@@H]3O[C@@H]4C(CO)O[C@H](O[C@@H]5C(CO)O[C@H](O[C@@H]6C(CO)O[C@@H](O[C@@H]7C(CO)O[C@H](O[C@@H]8C(CO)O[C@H](O[C@@H]9C(CO)O[C@H](O[C@H]2C(O)C3O)C(O)C9O)C(O)C8O)C(O)C7O)C(O)C6O)C(O)C5O)C(O)C4O)cc1 (stereo partly specified),4.6,7.6,1.6
OCC1O[C@@H]2O[C@@H]3C(C[Se]c4ccccc4)O[C@H](O[C@@H]4C(CO)O[C@H](O[C@@H]5C(CO)O[C@H](O[C@@H]6C(CO)O[C@@H](O[C@@H]7C(CO)O[C@H](O[C@@H]8C(CO)O[C@H](O[C@H]1C(O)C2O)C(O)C8O)C(O)C7O)C(O)C6O)C(O)C5O)C(O)C4O)C(O)C3O (stereo partly specified),10.2,18,17.8
OCC1O[C@@H]2O[C@@H]3C(CO)O[C@H](O[C@@H]4C(CO)O[C@H](O[C@@H]5C(CO)O[C@@H](O[C@@H]6C(CO)O[C@H](O[C@@H]7C(C[Te]CC8O[C@@H]9O[C@@H]%10C(CO)O[C@@H](O[C@@H]%11C(CO)O[C@H](O[C@@H]%12C(CO)O[C@H](O[C@@H]%13C(CO)O[C@H](O[C@@H]%14C(CO)O[C@H](O[C@@H]%15C(CO)O[C@H](O[C@H]8C(O)C9O)C(O)C%15O)C(O)C%14O)C(O)C%13O)C(O)C%12O)C(O)C%11O)C(O)C%10O)O[C@H](O[C@@H]8C(CO)O[C@H](O[C@H]1C(O)C2O)C(O)C8O)C(O)C7O)C(O)C6O)C(O)C5O)C(O)C4O)C(O)C3O (stereo partly specified),1.4,0.5,2.4
CCCC[Te]CC1O[C@@H]2O[C@@H]3C(CO)O[C@H](O[C@@H]4C(CO)O[C@H](O[C@@H]5C(CO)O[C@@H](O[C@@H]6C(CO)O[C@H](O[C@@H]7C(CO)O[C@H](O[C@@H]8C(CO)O[C@H](O[C@H]1C(O)C2O)C(O)C8O)C(O)C7O)C(O)C6O)C(O)C5O)C(O)C4O)C(O)C3O (stereo partly specified),6,1.2,18
OCC1O[C@@H]2O[C@@H]3C(C[Te]c4ccc(O)cc4)O[C@H](O[C@@H]4C(CO)O[C@H](O[C@@H]5C(CO)O[C@H](O[C@@H]6C(CO)O[C@@H](O[C@@H]7C(CO)O[C@H](O[C@@H]8C(CO)O[C@H](O[C@H]1C(O)C2O)C(O)C8O)C(O)C7O)C(O)C6O)C(O)C5O)C(O)C4O)C(O)C3O (stereo partly specified),1.6,4,18
OCC1O[C@@H]2O[C@@H]3C(C[Te]c4ccccc4)O[C@H](O[C@@H]4C(CO)O[C@H](O[C@@H]5C(CO)O[C@H](O[C@@H]6C(CO)O[C@@H](O[C@@H]7C(CO)O[C@H](O[C@@H]8C(CO)O[C@H](O[C@H]1C(O)C2O)C(O)C8O)C(O)C7O)C(O)C6O)C(O)C5O)C(O)C4O)C(O)C3O (stereo partly specified),10.1,7.6,1.6
